# Measured values gathered from unrelated publications.
# Compare with care: the assays were run in different laboratories.
Compound,test system,conditions,Tmax [min]
Cc1cc(Nc2ccc(S(F)(F)(F)(F)F)cc2)n2ccnc2n1,"male Swiss mouse, plasma","oral, 100 mg/kg, single dose",30
CNC(=O)c1cc(Oc2ccc(NC(=O)Nc3ccc(Cl)c(C(F)(F)F)c3)c(F)c2)cc[n+]1[O-],"mouse, plasma","oral, 10 mg/kg, single dose",324
CCc1cc(OC)c2nccc(N3CCc4c(cc(Cn5ccnc5)cc4-c4cn(C)nc4C(F)(F)F)C3=O)c2c1,"male CD-1 mouse, plasma","oral, 50 mg/kg",42
COc1ccc(C(O)COc2ccc(-c3csc(-c4ccc(OCC(O)c5ccc(OC)c(OC)c5)cc4)n3)cc2)cc1OC (centres unmarked),"C57BL/6 mouse, plasma","oral, 10 mg/kg",60
CC=Cc1ccc(O)c(OC)c1,"mouse, lung","intranasal, 100 mg/kg",5
CS(=O)(=O)CCNCc1ccc(-c2ccc3ncnc(Nc4ccc(OCc5cccc(F)c5)c(Cl)c4)c3c2)o1,"nude mouse, plasma","oral, 200 mg/kg, single dose",480
OC[C@H]1O[C@@H](c2ccc(Cl)c(Cc3ccc(O[C@H]4CCOC4)cc3)c2)[C@H](O)[C@@H](O)[C@@H]1O,"CD-1 mouse, plasma","oral, 10 mg/kg",15
COc1ccc2c3c1O[C@H]1C[C@@H](OC(=O)c4ccccc4)C=C[C@@]31CCN(C)C2,"mouse, blood","intravenous, 3 mg/kg",3
NC(=O)c1cc(Oc2ccc(NC(=O)Nc3ccc(Cl)c(C(F)(F)F)c3)c(F)c2)cc[n+]1[O-],"mouse, plasma","oral, 10 mg/kg, single dose",450
COc1nc(-c2cc(C)c(N[C@@H](C)c3cc(F)cc(F)c3)nn2)ccc1-n1cnc(C)c1,"male CD-1 mouse, plasma","oral, 5 mg/kg, single dose",60
CN1CCN(C(=O)CN[C@@H]2C[C@H]2c2ccc(OCc3ccccc3)cc2)CC1,"mouse, plasma","intraperitoneal, 10 mg/kg",4.8
Cc1c(-c2cc3ccccc3n2Cc2ccc(F)cc2)nc2cc(C(=O)N3CCC[C@@H](N)C3)ccn12,"male BALB/c mouse, plasma","oral, 10 mg/kg",30
CN1C(=O)c2ccccc2[S@+]([O-])c2ccc(C(=O)NCCc3cccs3)cc21,"male C57BL/6 mouse, brain","intraperitoneal, 30 mg/kg, single dose",15
COc1cc(C(=O)N2CCC(N3CCN(C)CC3)CC2)ccc1Nc1ncc2c(n1)N(C)c1ccccc1C(=O)N2C,"mouse, plasma","oral, 10 mg/kg",60
COc1ccc(CNc2c3c(nc4ccc(C#N)cc24)CCN(C(C)=O)C3)cc1Cl,"mouse, plasma","intraperitoneal, 25 mg/kg",15
CCCc1c(C2CCCCN2CCN2CCOCC2)[nH]c2cc(OC(F)(F)F)ccc12 (centres unmarked),"male mouse, plasma","oral, 30 mg/kg",60
O=S(=O)(c1ccc(-c2ccc3nccc(Nc4ccncn4)c3c2)cc1)N1CCOCC1,"female BALB/c mouse, brain","intraperitoneal, 10 mg/kg",15
COc1ccc2nccc(N3CCc4c(cc(Cn5ccnc5)cc4-c4cn(C)nc4C(F)(F)F)C3=O)c2c1,"male CD-1 mouse, plasma","oral, 10 mg/kg",42
[Cl-].c1csc([I+]c2cccs2)c1,"mouse, plasma",intraperitoneal,≤ 1
Cc1ccc2cncc(N3CCc4c(cc(Cn5ccnc5)cc4-c4cn(C)nc4C(F)(F)F)C3=O)c2c1,"male CD-1 mouse, plasma","oral, 50 mg/kg",78
CC(C)(C)c1ccc(O)c(CN(Cc2cc(C(C)(C)C)ccc2O)C2CCC(NC(N)=O)CC2)c1 (centres unmarked),"male C57BL/6 mouse, plasma","oral, 10 mg/kg, single dose",30
CCc1ccc(Cc2cc([C@@H]3O[C@H](CO)[C@@H](O)[C@H](O)[C@H]3O)cc3c2CCC3)cc1,"male C57BL/6 mouse, plasma","oral, 3 mg/kg",30
CC(C)(Nc1nc(-c2ccccn2)nc2ccccc12)c1ccccn1,"female BALB/c mouse, plasma","oral, 50 mg/kg",342
CC(C)c1cnn2c(NCc3ccccc3)cc(NC[C@H]3CCNC[C@@H]3O)nc12,"female nude mouse, tumour","oral, 100 mg/kg, tumour-bearing",360
CCc1cc(C(=O)NC)c2nccc(N3CCc4c(cc(Cn5ccnc5)cc4-c4cn(C)nc4C(F)(F)F)C3=O)c2c1,"male CD-1 mouse, plasma","oral, 150 mg/kg",30
Cc1cc(NC(=O)c2cccc3cc(-c4cccc5[nH]nc(N)c45)ccc23)ccc1F,"male CD-1 mouse, plasma","oral, 10 mg/kg",60
CNC(=O)c1cc(OC)cc2c(N3CCc4c(cc(Cn5ccnc5)cc4-c4cn(C)nc4C(F)(F)F)C3=O)ccnc12,"male CD-1 mouse, plasma","oral, 50 mg/kg",48
COc1nc(-c2cc(C)c(N[C@@H](C)c3c(F)cc(F)cc3F)nn2)ccc1-n1cnc(C)c1,"male CD-1 mouse, plasma","oral, 5 mg/kg, single dose",120
O=C(c1nc2ccc(F)cc2[nH]1)c1c[nH]c2c(F)cccc12,"female mouse, plasma","intraperitoneal, 6 mg/kg",~15
Cc1ccc(NC(=O)c2ccc(CN3CCN(C)CC3)cc2)cc1Nc1nccc(-c2cncc(-c3oncc3C)c2)n1,"male C57BL/6 mouse, brain","oral, 100 mg/kg/day",120
CNCCN(C)c1cc(C#N)cc(CCc2cc(C)cc(N)n2)c1,"male BALB/c mouse, brain","oral, 10 mg/kg",240
CC(C)(C)c1cc(NC(=O)Nc2ccc(Oc3ccnc4[nH]c(=O)cnc34)cc2F)n(-c2ccccc2)n1,"BALB/c mouse, plasma","intravenous, 2 mg/kg",4.98
CNC(=O)[C@H](Cc1c[nH]cn1)NC(=O)CN(CCCc1ccccc1)CC(=O)O,"male C57BL/6 mouse, plasma","intraperitoneal, 30 mg/kg",10
COc1nc(-c2cc(C)c(N[C@@H](C)c3ccc(F)cc3)nn2)ccc1-n1cnc(C)c1,"male CD-1 mouse, plasma","intravenous, 1 mg/kg, single dose",4.98
CSc1cc(Oc2ccnc3[nH]c(=O)cnc23)ccc1NC(=O)Nc1cc(C(C)(C)C)nn1-c1ccccc1,"BALB/c mouse, plasma","oral, 10 mg/kg",180
C=CC(=O)N1CC2CC(n3nc(-c4ccc(C(=O)Nc5ccccn5)cc4)c4c(N)ncnc43)CC2C1 (centres unmarked),"SCID mouse, plasma","oral, 3 mg/kg",15
CNC(=O)[C@H](Cc1c[nH]cn1)NC(=O)CN(CCCc1ccccc1)CC(=O)OC,"male C57BL/6 mouse, plasma","intraperitoneal, 30 mg/kg",10
CN1CCC[C@H](CN2c3ccccc3Sc3ccccc32)C1.Cl,"mouse, plasma","oral, 64 mg/kg, single dose",120
